Compound activity: PubChem BioAssay, several laboratories
STAT1 blocker = STAT1 signaling inhibition. inhibition, % at 5.5 µM. AID 920. NIH 3T3 STAT1-luciferase reporter, IFN-gamma, luminescence. 0.35% of 200,000 active;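 active = inhibition above a set limit, the mean inhibition across all tested compounds plus 3 SD, cut at about 34% in these data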;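 note: 0% = IFN-gamma with DMSO and 100% = IFN-gamma with 300 µM nifuroxazide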
NF-kB neuron act = NF-kB expression increase, human neuronal cells | NF-kB reporter expression; stronger effect = higher value | fold change at 12.5 µM | 1.6% of 190,000 active; in the data active = fold change above about 3.3
STAT3 activator = STAT3 signaling activation | U3A cells, IL-6 STAT3-luciferase reporter, luminescence; 100% = signal with IL-6 EC80 alone | activation (% of control), % at 5.6 µM | 0.91% of 190,000 active;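 active = activation above the screen-wide mean of compound activation plus 3 SD, cut at about 130% in these data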;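 note: 0% = background luminescence of wells with medium and substrate only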
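Test system: Human STAT1-deficient U3A cells with stable STAT3-luciferase reporter | Also added: Interleukin-6, 33 ng/mL | Timing: Compound pre-incubation 1 h before IL-6, then 6 h stimulation at 37 °C | Technique: Luciferase reporter luminescence | Read-out: Percent of IL-6-only median luminescence | Benchmarks: IL-6-only wells as 100% reference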
STAT1 activator = activators of IFN-gamma induced STAT1 signaling; NIH 3T3 STAT1-luciferase reporter, luminescence; 100% = IFN-gamma alone, no compound; activation (% of control), % at 5.5 µM; 2.6% of 200,000 active; AID 932;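 active = activation above the screen-wide mean activation plus 3 SD, cut at about 130% in these data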;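 note: raw ratio to IFN-gamma control signal so 100% means no change and 0% no light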
APP 5'UTR act = activates APP 5'UTR luciferase reporter | SH-SY5Y APP 5'UTR luciferase reporter, luminescence; zero percent = DMSO vehicle wells | activation, % at 2 µM | 1% of 190,000 active | AID 1276;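 active = activation above a set limit, based on mean plus 3 SD of controls, cut at about 140% in these data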
STAT3 inh = STAT3 signaling inhibition; 0.89% of 190,000 active; inhibition, % at 5.5 µM; U3A cells, IL-6 STAT3-luciferase reporter, luminescence; host cell line lacks STAT1; AID 862;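 active = inhibition above the mean inhibition across all screened compounds plus 3 SD, cut at about 44% in these data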;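 note: 0% = DMSO only wells and 100% = 100 µM nifuroxazide control wells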
* = called active by the depositor; x = not tested or not shown. Sampled rows, rich in hits. Any-hit rate of the full collection: about 5.1%.

SMILES | STAT1 blocker | NF-kB neuron act | STAT3 activator | STAT1 activator | APP 5'UTR act | STAT3 inh
COc1ccc(CCNC(=O)C(=O)Nc2ccc3c(c2)OCO3)cc1OC | -12 | 1.1 | 104 | 110 | -1 | -3
Fc1ccc2nc(N3CCOCC3)sc2c1 | -45 | 1.7 | 100 | 138* | 27 | 5
Cc1ccccc1C(=O)Nc1ccc(N2CCCC2)cc1 | -35 | 2.1 | 93 | 131* | 7 | 13
O=C(CCSc1ccccc1)N1CCOCC1 | -21 | 1.8 | 109 | 119 | 86 | -7
COc1ccc(-n2ncc3c(NCCN4CCOCC4)ncnc32)cc1 | -27 | 0.64 | 106 | 125 | 59 | 1
CCn1cnc2cc(NCc3ccc(C)cc3)ccc21 | -38 | 2.4 | 100 | 136* | 87 | 3
COc1ccccc1CN1CCNC(=O)C1CC(=O)NCc1cn(C)nc1C (stereo not given) | -4 | 0.95 | 102 | 103 | -14 | 1
Cc1ccc(/C=N/NC(=O)c2ccccn2)o1 | -34 | 1.9 | 103 | 130* | 15 | -1
C#CC(=O)N(c1cccc(OC)c1)C(C(=O)NC1CCCC1)c1cccs1 (stereo not given) | 43* | 0.14 | 14 | 61 | -19 | 110*
Cc1ccc(COc2ccc(Br)cc2/C=N/O)cc1 | -39 | 3.1 | 89 | 135* | 78 | 19
Cc1cc(OC(=O)c2ccccc2Br)cc(=O)n1C | 39* | 0.96 | 83 | 65 | -1 | 26
COc1cccc(C(=O)/C=C/Nc2ccc(NC(C)=O)cc2)c1 | -41 | 1.1 | 99 | 136* | 60 | 1
O=C(CN1C(=O)CCC1=O)Nc1nc(-c2nc3ccccc3s2)cs1 | -32 | 1.2 | 100 | 131* | 52 | 0
CNS(=O)(=O)c1ccc2nc(NC(=O)/C=C/c3ccco3)sc2c1 | -33 | 1.1 | 87 | 131* | 29 | 20
O=C(Nc1cccc(-c2cn3c(n2)SCC3)c1)c1ccc2ccccc2n1 | -39 | 1.1 | 111 | 135* | 87 | -12
O=C(CCc1nnc(Cc2ccc(-c3ccccc3)cc2)o1)N1CCCC1 | 7 | 1 | 99 | 92 | -11 | 6
CC(=O)N1CCN(c2ccc(Nc3ncnc4c3oc3ccccc34)cc2)CC1 | 3 | 0.45 | 71 | 97 | x | 41
CC(=O)N1CCN(c2ccc(NC(=O)c3ccc4c(c3)OCCO4)cc2)CC1 | 7 | 1.5 | 101 | 94 | -1 | 3
Cc1ccc2cc(C)c3nnc(SCC(=O)c4cccs4)n3c2c1C | 12 | 1.4 | 109 | 89 | 7 | -10
CC1(C)CC(=O)c2sc(NC(=O)C(C)(C)C)nc2C1 | -23 | 1.6 | 119 | 120 | 29 | -8
NC(=O)c1nsc(C(=O)N(c2cccc(F)c2)C(C(=O)NCC2CCCO2)c2cccs2)c1N (stereo not given) | -10 | 0.88 | 101 | 107 | 4 | 6
COc1c(OC(C)=O)ccc(/C=C/c2ccc3ccccc3n2)c1[N+](=O)[O-] | 1 | 1.1 | 105 | 99 | 136* | 0
COc1ccccc1C(=O)Nc1nnc(-c2ccco2)s1 | -41 | 3.2 | 101 | 138* | 145* | 4
CCSc1nnc(NC(=O)c2ccc3c(c2)OCO3)s1 | -20 | 3.4* | 87 | 118 | 53 | 19
CCOC(=O)C1CCN(c2ncnc3c2cnn3-c2ccc(OC)cc2)CC1 | -13 | 1.1 | 93 | 112 | 19 | 15
SMILES | STAT1 blocker | NF-kB neuron act | STAT3 activator | STAT1 activator | APP 5'UTR act | STAT3 inh
COc1ccc(N2CCN(C(CNC(=O)OCc3ccccc3)c3ccco3)CC2)cc1 (stereo not given) | -1 | 1.2 | 101 | 101 | 19 | 0
COc1ccc2nc3cccc(OC)c3nc2c1 | -32 | 0.95 | 99 | 129* | 7 | 3
CCn1ncc(C(=O)Nc2cccc(Cl)c2)c1C | -47 | 2.4 | 115 | 144* | 86 | -17
Cc1cccc(OCCn2c(=O)sc3ccccc32)c1 | -38 | 3 | 100 | 136* | 87 | 2
CC(C)(C)c1ccc(OCC(O)CSc2ncn[nH]2)cc1 (stereo not given) | -38 | 1.6 | 108 | 134* | 16 | -10
CN(C)S(=O)(=O)c1ccc2nnn(O)c2c1 | -7 | 0.83 | 103 | 104 | 8 | 5
CCOc1ccc(Br)cc1CNCCN1CCOCC1 | -3 | 1.1 | 87 | 103 | 4 | 17
C/C(=C\C(=O)c1ccncc1)Nc1ccccc1O | 2 | 6* | 82 | 98 | 8 | 29
CC(=O)Nc1cc(C(=O)N2CCc3ccccc3C2)ccc1Sc1ccc(Cl)cc1 | -7 | 0.95 | 109 | 106 | 17 | -10
Cc1nc2nc(-c3ccccc3)cn2nc1C | -26 | 4.7* | 103 | 122 | 98 | 0
Cc1ccc(-n2nc(C)c3c2OC(N)=C(C#N)C3c2ccc(C)o2)cc1 (stereo not given) | -8 | 0.9 | 126 | 99 | -2 | -29
Cc1ccc(NC(=O)c2noc3c2CCc2ccccc2-3)cc1 | -33 | 2.6 | 114 | 131* | 60 | -9
Cc1ccc(-c2nc(-c3cccnc3)no2)c(C)c1 | -54 | 4.8* | 90 | 147* | 144* | 13
COc1ccccc1OCC(=O)Nc1ccccn1 | -29 | 1.1 | 92 | 129* | 125 | 16
Cc1nnsc1NC(=O)OCc1ccc(C(C)(C)C)cc1 | 2 | 1.1 | 49 | 98 | 16 | 65*
NC(=O)N/N=C/c1cc(Br)ccc1OC(=O)c1ccccc1 | -4 | 0.97 | 97 | 103 | -4 | 2
COC(=O)c1ccc(-c2ccc(/C=N/N3C(=O)C4C5C=CC(C6CC56)C4C3=O)o2)cc1 (stereo not given) | -42 | 1.4 | 105 | 138* | 36 | -4
C(=N\Nc1ccccn1)/c1ccc(N2CCOCC2)cc1 | -24 | 4.5* | 84 | 121 | 115 | 23
Cc1ccccc1NC(=O)/C=C/c1ccc([N+](=O)[O-])s1 | 1 | 9.8* | 98 | 99 | -90 | 1
Cc1ccc(NC(=O)c2ccccc2)s1 | -18 | 6.6* | 71 | 116 | 160* | 39
O=C(Cc1ccccc1)NCc1n[nH]c(=S)n1-c1ccc(Br)cc1 | 1 | 1.1 | 107 | 98 | 6 | -6
Nc1ccccc1N=Cc1ccc(-c2cccc(Cl)c2)o1 | -42 | 1.6 | 107 | 140* | 91 | -2
O=C(CCNc1ccc(Cl)cc1)c1cccs1 | -34 | 2.1 | 110 | 130* | 4 | -8
O=C(O)c1ccc(Cl)c(N2C(=O)Nc3ccccc3N2O)c1 | -12 | 1.1 | 97 | 110 | 2 | 8
Cc1cc(C)c(C)c(OCC(=O)O/N=C(\N)c2ccccn2)c1 | -2 | 1.4 | 88 | 102 | x | 15
O=C(Nc1cccn2ncnc12)c1ccc(Cl)cc1 | -7 | 1.5 | 81 | 106 | -5 | 29
O=C(Nc1ccc2c(c1)OCCO2)c1oc2ccccc2c1NC(=O)C1CC1 | -11 | 1.2 | 88 | 111 | -6 | 15
